Data reported in ChEMBL document CHEMBL4229356, “Synthesis and antikinetoplastid evaluation of bis(benzyl)spermidine derivatives” (Eur J Med Chem, 2018).

Columns and labels:
[1] = Selectivity index, ratio of CC50 for mouse RAW264.7 cells to IC50 for Trypanosoma brucei gambiense FeoITMAP/1893; format: toxicity; conditions: read-out: Ratio CC50/IC50
[2] = Selectivity index, ratio of CC50 for mouse RAW264.7 cells to IC50 for Leishmania donovani LV9 axenic intramacrophage amastigotes infected in mouse RAW264.7 cells; format: toxicity, cell-based; conditions: read-out: Ratio CC50/IC50
[3] = Cytotoxicity against mouse RAW264.7 cells assessed as reduction in cell viability after 48 hrs by resazurin assay; format: cell-based
Summary of the method: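 RAW 264.7 macrophages at 2.10⁴/well were preincubated 24 h, then exposed 48 h at 37 °C, 5% CO2 to two-fold dilutions in DMEM. Resazurin was added for 4 h in the dark and read at OD570/OD600. Result given as CC50.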

[4] = Selectivity index, ratio of CC50 for mouse RAW264.7 cells to IC50 for Leishmania donovani LV9 axenic amastigotes incubated for 72 hrs by resazurin dye based assay; format: toxicity; conditions: read-out: Ratio CC50/IC50
Leishmania donovani [5] = assay: Antiparasitic activity against Leishmania donovani LV9 axenic amastigotes incubated for 72 hrs by resazurin dye based assay; format: functional, organism-based; conditions: LV9, 72 h
Summary of the method: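 LV9 axenic amastigotes were derived from promastigotes in M-199 at pH 5.5, 37 °C, 5% CO2, and used in log phase. Cells at 10⁶/mL were exposed 72 h to two-fold dilutions from 100 to 0.02 μM. Resazurin was then added for 24 h in the dark and read at OD570/OD600. IC50 is relative to excipient-only controls; miltefosine was the reference.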

[6] = test system: Trypanosoma brucei gambiense; assay: Trypanocidal activity against Trypanosoma brucei gambiense FeoITMAP/1893 after 72 hrs by resazurin dye based assay; format: functional, organism-based; conditions: FeoITMAP/1893, 72 h
Summary of the method: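 T. b. gambiense Feo was grown in supplemented IMDM with 10% FBS. Cells at 4.10⁴/mL were exposed 72 h at 37 °C, 5% CO2 in the dark to two-fold dilutions. Resazurin (450 µM solution) was added for 6 h and read at OD570/OD600. Result given as IC50; pentamidine was the reference.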

Leishmania donovani [7] = assay: Antiparasitic activity against Leishmania donovani LV9 axenic intramacrophage amastigotes infected in mouse RAW264.7 cells incubated for 48 hrs by Sybr Green 1 dye based fluorescence assay; format: functional, organism-based; conditions: LV9, RAW264.7, 48 h
Summary of the method: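 RAW 264.7 cells at 2.10⁴/well were infected 24 h with axenic amastigotes at a 16:1 parasite to macrophage ratio, then extracellular parasites were removed. Cells were treated 48 h with two-fold dilutions from 100 µM. They were then lysed (freeze-thaw, proteinase K, 55 °C overnight) and total DNA read by SYBR Green I fluorescence against untreated infected cells. Result given as IC50.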

[8] = target: Trypanothione reductase (Trypanosoma brucei brucei) (UniProt P39051); assay: Inhibition of Trypanosoma brucei trypanothione reductase at 40 uM using 40 uM TS2 as substrate in presence of NADPH by spectrophotometric method relative to control
Trypanothione reductase (Trypanosoma brucei brucei), sequence (P39051 whole entry, looked up): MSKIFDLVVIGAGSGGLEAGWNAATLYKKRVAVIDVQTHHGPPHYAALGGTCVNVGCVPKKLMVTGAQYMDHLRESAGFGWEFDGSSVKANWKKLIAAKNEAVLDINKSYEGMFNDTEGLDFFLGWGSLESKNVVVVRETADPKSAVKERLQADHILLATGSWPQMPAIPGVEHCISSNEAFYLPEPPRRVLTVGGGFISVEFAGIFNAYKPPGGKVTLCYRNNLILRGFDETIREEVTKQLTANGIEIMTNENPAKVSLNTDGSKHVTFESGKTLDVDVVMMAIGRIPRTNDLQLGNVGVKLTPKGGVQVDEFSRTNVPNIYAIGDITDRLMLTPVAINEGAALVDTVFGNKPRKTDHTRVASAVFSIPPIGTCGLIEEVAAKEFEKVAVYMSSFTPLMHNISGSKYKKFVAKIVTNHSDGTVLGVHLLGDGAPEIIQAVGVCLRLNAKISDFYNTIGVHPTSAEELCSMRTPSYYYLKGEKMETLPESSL
Summary of the method: (§1)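 Recombinant T. brucei TryR (5-10 mU) in 40 mM Hepes, 1 mM EDTA, pH 7.5, with 100 μM NADPH, 5% DMSO, at 25 °C. Inhibitor was fixed at 40 μM; TS2 at 100 or 40 μM started the reaction. NADPH consumption was followed at 340 nm and % inhibition taken against DMSO-matched controls. Run in triplicate, mean ± SD.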

[9] = Stability in human plasma by HPLC analysis; format: ADME, cell-free; conditions: read-out: Stability
Summary of the method: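 Human plasma was diluted 10-fold in PBS and incubated with 1 mM compound solutions for 0, 2 and 12 h at 37 °C. Samples were quenched with ice-cold acetonitrile, centrifuged, filtered and analysed by C18 reversed-phase HPLC at 25 °C.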

Trypanothione reductase [10] = target: T1, Trypanothione reductase (Trypanosoma brucei brucei, UniProt P39051); assay: Inhibition of Trypanosoma brucei trypanothione reductase using TS2 as substrate in presence of NADPH by spectrophotometric method
T1 sequence (P39051 whole entry): as the sequence (P39051 whole entry, looked up) above

Trypanothione reductase [11] = target: T1, Trypanothione reductase; assay: Mixed-type inhibition of Trypanosoma brucei trypanothione reductase assessed as enzyme-inhibitor-substrate complex using varying levels of TS2 as substrate in presence of NADPH by Lineweaver-Burk plot analysis
Summary of the method: (§2)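 TryR assay in Hepes/EDTA buffer pH 7.5 with 100 μM NADPH at 25 °C, started with TS2 and read at 340 nm. Inhibition type was assigned from a Lineweaver-Burk plot.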

Leishmania donovani [12] = assay: Antiparasitic activity against Leishmania donovani amastigotes
Trypanothione reductase [13] = target: T1, Trypanothione reductase; assay: Mixed-type inhibition of Trypanosoma brucei trypanothione reductase assessed as enzyme-inhibitor complex using varying levels of TS2 as substrate in presence of NADPH by Lineweaver-Burk plot analysis; summary of the method: as §2
[14] = target: Trypanothione reductase (Trypanosoma brucei brucei) (UniProt P39051); assay: Inhibition of Trypanosoma brucei trypanothione reductase at 40 uM using 100 uM TS2 as substrate in presence of NADPH by spectrophotometric method relative to control; summary of the method: as §1
Mus musculus = assay: Toxicity in Swiss mouse assessed as death at 100 mg/kg, ip administered as single dose measured up to 30 days; format: organism-based; conditions: in vivo, 720 h
Summary of the method: (§3)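 Swiss mice infected ip with 10,000 T. b. brucei CMP trypanosomes, randomly grouped (six per batch), then given one ip dose of 100 or 10 mg/kg; controls received pentamidine, melarsamine or excipient. Parasitemia followed at days 2, 3, 4 and 30; deaths recorded by day post-treatment; efficacy as mean survival time minus that of excipient-treated controls (days ± SD).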

[15] = test system: Trypanosoma brucei brucei; assay: Antitrypanosomal activity against Trypanosoma brucei brucei CMP infected in Swiss mouse assessed as change in mean survival time at 100 mg/kg, ip administered as single dose measured up to 30 days; format: functional; summary of the method: as §3

SMILES | selectivity ratio [1] | selectivity ratio [2] | CC50 at 48 h [3] [µM] | selectivity ratio at 72 h [4] | IC50 (Leishmania donovani [5]) [µM] | IC50 [6] [µM] | IC50 (Leishmania donovani [7]) [µM] | inhibition [8] [%] | half-life [9] [h] | IC50 (Trypanothione reductase [10]) [µM] | Ki (Trypanothione reductase [11]) [µM] | IC50 (Leishmania donovani [12]) [µM] | Ki (Trypanothione reductase [13]) [µM] | inhibition [14] [%] | Activity (Mus musculus) | Survival [15] [days]
CC(C)(C)OC(=O)NC1CCC(N(CCCN(Cc2ccc(F)cc2)Cc2ccc(F)cc2)CCCN(Cc2ccc(F)cc2)Cc2ccc(F)cc2)CC1 (configuration not stated) | > 23.8 | > 5.8 | > 100 | > 9.8 | 10.2 | 4.2 | 17.2 | – | – | – | – | – | – | – | – | –
NCCCCN(CCCN(Cc1ccccc1)Cc1ccccc1)CCCN(Cc1ccccc1)Cc1ccccc1 | 1.3 | – | 1.2 | – | 57.3 | 0.9 | 22.4 | – | – | – | – | – | – | – | – | –
NCCCCNCCCN(Cc1ccc2ccccc2c1)Cc1ccc2ccccc2c1 | 12.2 | – | 4.9 | – | 5 | 0.4 | 8.7 | 47 | – | – | – | – | – | – | – | –
CC(C)(C)OC(=O)NC1CCC(NCCCN(Cc2ccc(F)cc2)Cc2ccc(F)cc2)CC1 (configuration not stated) | 8.4 | – | 4.2 | – | 6.8 | 0.5 | 6.8 | – | – | – | – | – | – | – | – | –
NCCCCNCCCN(Cc1ccc(-c2ccccc2)cc1)Cc1ccc(-c2ccccc2)cc1 | 21 | – | 4.2 | 1.1 | 3.9 | 0.2 | 7.1 | – | > 12 | – | – | – | – | – | – | –
NCCCCNCCCN(Cc1ccccc1)Cc1ccccc1 | 2 | – | 17.7 | – | > 100 | 8.8 | 27.4 | > 50 | > 12 | 8.8 | 20 | 25 | 7.5 | – | – | –
NCCCCN(CCCN(Cc1ccc(F)cc1)Cc1ccc(F)cc1)CCCN(Cc1ccc(F)cc1)Cc1ccc(F)cc1 | 15 | – | 1.5 | – | 2 | 0.1 | 6.5 | > 60 | – | – | – | – | – | 30 | – | –
Cl.Cl.NCCS[As](SCCN)c1ccc(Nc2nc(N)nc(N)n2)cc1 | – | – | – | – | – | – | – | – | – | – | – | – | – | – | Non-Toxic | >30
CC(C)(C)OC(=O)NCCCCNCCCN(Cc1ccc2ccccc2c1)Cc1ccc2ccccc2c1 | 5.4 | – | 4.3 | 1.1 | 3.8 | 0.8 | 6.1 | 60 | – | – | – | – | – | 45 | – | –
CC(C)(C)OC(=O)NCCCCNCCCN(Cc1cccc(-c2ccccc2)c1)Cc1cccc(-c2ccccc2)c1 | > 2.9 | – | > 100 | > 1.2 | 79.5 | 33.9 | > 100 | – | – | – | – | – | – | – | – | –
N=C(N)c1ccc(OCCCCCOc2ccc(C(=N)N)cc2)cc1.O=S(=O)(O)CCO.O=S(=O)(O)CCO [PENTAMIDINE ISETHIONATE] | – | – | – | – | – | – | – | – | – | – | – | – | – | – | Non-Toxic | >30
CC(C)(C)OC(=O)NCCCCNCCCN(Cc1ccc(-c2ccccc2)cc1)Cc1ccc(-c2ccccc2)cc1 | > 6.9 | > 2.4 | > 100 | > 2.6 | 38.5 | 14.4 | 41.7 | – | – | – | – | – | – | – | – | –
NCCCCNCCCN(Cc1ccc(OCc2ccccc2)cc1)Cc1ccc(OCc2ccccc2)cc1 | > 2.8 | – | > 100 | > 1.4 | 72.2 | 35.5 | > 100 | – | – | – | – | > 3.9 | – | – | – | –
CC(C)(C)OC(=O)NCCCCN(CCCN(Cc1ccccc1)Cc1ccccc1)CCCN(Cc1ccccc1)Cc1ccccc1 | 41.7 | 8.3 | 12.5 | 5 | 2.5 | 0.3 | 1.5 | – | – | – | – | – | – | – | – | –
NC1CCC(N(CCCN(Cc2ccc(F)cc2)Cc2ccc(F)cc2)CCCN(Cc2ccc(F)cc2)Cc2ccc(F)cc2)CC1 (configuration not stated) | – | 1.1 | 4.5 | – | 15.7 | 10.4 | 4.2 | – | – | – | – | – | – | – | – | –
NCCCCNCCCN(Cc1cccc(-c2ccccc2)c1)Cc1cccc(-c2ccccc2)c1 | 3.5 | 1.1 | 30.3 | – | 35.7 | 8.7 | 27.8 | – | – | – | – | – | – | – | – | –
CC(C)(C)OC(=O)NCCCCNCCCN(Cc1ccc(OCc2ccccc2)cc1)Cc1ccc(OCc2ccccc2)cc1 | 7.1 | – | 33.3 | 1.3 | 26.4 | 4.7 | 42 | – | – | – | – | – | – | – | – | –
CC(C)(C)OC(=O)NCCCCNCCCN(Cc1ccc(F)cc1)Cc1ccc(F)cc1 | 4.3 | – | 8.7 | – | 14.7 | 2 | 14.5 | – | – | – | – | – | – | – | – | –
NCCCCNCCCN(Cc1ccc(F)cc1)Cc1ccc(F)cc1 | 9.4 | – | 33.1 | – | 70.3 | 3.5 | 35.8 | – | – | – | – | – | – | – | – | –
CC(C)(C)OC(=O)NC1CCC(NCCCN(Cc2ccccc2)Cc2ccccc2)CC1 (configuration not stated) | 7.3 | – | 5.1 | – | 14.2 | 0.7 | 5.4 | – | – | – | – | – | – | – | – | –
NCCCCNCCCN(Cc1ccsc1)Cc1ccsc1 | 8.6 | – | 52.8 | – | > 100 | 6.1 | 59.1 | – | – | – | – | – | – | – | – | –
NC1CCC(NCCCN(Cc2ccccc2)Cc2ccccc2)CC1 (configuration not stated) | 3.6 | 1.1 | 7.6 | – | > 100 | 2.1 | 6.6 | – | – | – | – | – | – | – | – | –
CC(C)(C)OC(=O)NCCCCNCCCN(Cc1ccsc1)Cc1ccsc1 | 10.9 | – | 16.4 | – | 25.3 | 1.5 | 21.1 | – | – | – | – | – | – | – | – | –
CC(C)(C)OC(=O)NCCCCN(CCCN(Cc1ccc(F)cc1)Cc1ccc(F)cc1)CCCN(Cc1ccc(F)cc1)Cc1ccc(F)cc1 | 6.3 | – | 12 | 1.8 | 6.6 | 1.9 | 16.6 | – | – | – | – | – | – | – | – | –
CC(C)(C)OC(=O)NCCCCNCCCN(Cc1ccccc1)Cc1ccccc1 | 20.8 | 3.7 | 12.5 | – | 14.6 | 0.6 | 3.4 | – | – | – | – | – | – | – | – | –
